For 27 compounds, Activity and IC50 results are on record in ChEMBL document CHEMBL1144710, “epigenetic multiple ligands: mixed histone/protein methyltransferase, acetyltransferase, and class III deacetylase (sirtuin) inhibitors” (J Med Chem, 2008).

The structures appear in SMILES notation. pIC50: −log10 of the molar value. Active and inactive are the calls of the source.

Assay [1] deals with U-937. Kind of assay: Inhibition of histone H3R17 methylation in human U937 cells at 50 uM after 24 hrs. The class given is functional, cell-based. The essentials:
(§1)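 U937 cells treated at 50 µM for 24 h. Histones extracted with Triton buffer, then 0.2 M HCl overnight at 4 °C. 3–10 µg run on 15% SDS-PAGE and immunoblotted with anti-monomethyl-H3K4, monomethyl-H4R3 or dimethyl-H3R17 (1:500, overnight 4 °C), ECL detection. Loading controls: total H4 (H3K4), Ponceau Red (Arg marks).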

Assay [2] deals with U-937. Put plainly: Inhibition of histone H4R3 methylation in human U937 cells at 50 uM after 24 hrs. It counts as functional, cell-based. The method, boiled down: as §1
A further assay has as its target RmtA (Emericella nidulans, UniProt Q5VLE3). Put plainly: Inhibition of Aspergillus nidulans RmtA. The essentials:
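Enzyme was GST-RmtA fusion expressed in E. coli BL21 and glutathione-affinity purified (500 ng), preincubated with compound for 15 min at room temperature. Then 20 µg chicken erythrocyte core histones and 0.55 µCi [3H]AdoMet were added, 30 min at 30 °C. Stopped with 25% TCA, filtered, counted by liquid scintillation.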

Assay [3] deals with U-937. Put plainly: Inhibition of histone H3K4 methylation in human U937 cells at 50 uM after 24 hrs. It counts as functional, cell-based. The essentials: as §1
Assay [4] addresses Protein arginine N-methyltransferase 1 (Homo sapiens) (UniProt Q99873). Put plainly: Inhibition of human recombinant PRMT1 assessed as nuclear ribonucleoprotein Npl3p methylation at 100 uM. The method, boiled down: (§2)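 Recombinant enzymes (0.2 µg) with substrate (0.5 µg: Npl3p for PRMT1, PABP1 for CARM1, histone H3 for SET7), 0.5 µM [3H]AdoMet and 100 µM compound in PBS pH 7.4 with 3.3% v/v DMSO, 90 min at 30 °C. Products separated by 10% SDS-PAGE, transferred to PVDF, detected by fluorography on film overnight.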

Assay [5] has as its target T1, Histone-arginine methyltransferase CARM1 (Homo sapiens) (UniProt Q86X55).
T1 sequence (whole entry): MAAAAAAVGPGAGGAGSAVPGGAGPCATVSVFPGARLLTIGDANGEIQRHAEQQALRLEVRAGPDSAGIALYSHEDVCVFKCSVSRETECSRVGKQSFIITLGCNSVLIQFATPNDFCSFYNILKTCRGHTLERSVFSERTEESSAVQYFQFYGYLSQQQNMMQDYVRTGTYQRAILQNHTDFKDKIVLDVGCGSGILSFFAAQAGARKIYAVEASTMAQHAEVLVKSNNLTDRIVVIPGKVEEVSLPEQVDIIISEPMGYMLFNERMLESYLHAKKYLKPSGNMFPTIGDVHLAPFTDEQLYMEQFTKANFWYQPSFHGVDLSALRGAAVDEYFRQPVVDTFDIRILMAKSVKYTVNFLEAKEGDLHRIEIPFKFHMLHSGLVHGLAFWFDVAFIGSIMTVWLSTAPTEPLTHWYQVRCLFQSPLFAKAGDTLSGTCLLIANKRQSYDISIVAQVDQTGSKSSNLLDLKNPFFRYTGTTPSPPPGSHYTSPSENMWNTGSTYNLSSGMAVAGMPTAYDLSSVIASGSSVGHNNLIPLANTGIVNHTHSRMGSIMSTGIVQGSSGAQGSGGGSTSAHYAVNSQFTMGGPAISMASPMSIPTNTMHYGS
Put plainly: Inhibition of human recombinant CARM1 assessed as poly(A) binding protein 1 methylation at 100 uM. The essentials:
as §2

In assay [6] the target is T2, Histone-lysine N-methyltransferase SETD7 (Homo sapiens) (UniProt Q8WTS6).
T2 sequence (whole entry): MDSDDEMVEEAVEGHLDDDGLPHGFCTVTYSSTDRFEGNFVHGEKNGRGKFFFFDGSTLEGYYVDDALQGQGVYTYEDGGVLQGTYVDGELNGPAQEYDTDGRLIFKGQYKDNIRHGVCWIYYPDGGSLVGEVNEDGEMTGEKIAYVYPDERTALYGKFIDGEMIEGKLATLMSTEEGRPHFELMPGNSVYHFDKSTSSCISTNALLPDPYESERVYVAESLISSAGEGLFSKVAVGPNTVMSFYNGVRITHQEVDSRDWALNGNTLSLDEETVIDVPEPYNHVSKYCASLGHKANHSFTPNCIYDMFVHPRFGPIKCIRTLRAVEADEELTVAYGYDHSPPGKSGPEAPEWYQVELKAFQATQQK
Put plainly: Inhibition of human recombinant SET7 assessed as histone H3 protein methylation at 100 uM. The essentials: as §2

Chain of Protein arginine N-methyltransferase 1 (Homo sapiens) (Q99873 whole entry, looked up): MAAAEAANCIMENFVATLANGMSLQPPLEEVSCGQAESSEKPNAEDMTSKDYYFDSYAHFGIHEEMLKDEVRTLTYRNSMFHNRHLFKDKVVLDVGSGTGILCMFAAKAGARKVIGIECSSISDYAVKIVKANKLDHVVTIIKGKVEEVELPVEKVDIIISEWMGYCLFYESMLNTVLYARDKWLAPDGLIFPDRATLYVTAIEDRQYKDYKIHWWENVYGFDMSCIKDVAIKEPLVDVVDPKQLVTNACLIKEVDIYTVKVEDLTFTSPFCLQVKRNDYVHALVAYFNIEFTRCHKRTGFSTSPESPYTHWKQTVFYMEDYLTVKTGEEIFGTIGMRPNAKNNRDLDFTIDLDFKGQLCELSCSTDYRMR
Chain of RmtA (Q5VLE3 whole entry, the tested form may be a part): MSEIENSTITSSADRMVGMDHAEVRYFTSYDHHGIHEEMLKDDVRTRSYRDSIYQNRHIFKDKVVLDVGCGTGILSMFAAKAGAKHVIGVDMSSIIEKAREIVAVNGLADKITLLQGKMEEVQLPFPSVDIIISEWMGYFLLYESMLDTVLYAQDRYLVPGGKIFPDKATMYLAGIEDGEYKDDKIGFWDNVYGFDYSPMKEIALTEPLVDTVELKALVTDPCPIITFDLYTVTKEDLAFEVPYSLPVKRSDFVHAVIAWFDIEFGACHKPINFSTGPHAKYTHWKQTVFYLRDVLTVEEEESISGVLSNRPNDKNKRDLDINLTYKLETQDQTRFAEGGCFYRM

Turning to `O=C(NCCNC(=O)c1cc(Br)c(O)c(Br)c1)c1cc(Br)c(O)c(Br)c1`, the result with U-937 [1] and in the assay on U-937 [2] was Active. Also, the pIC50 – broadly, −log10 of the IC50, conventionally taken in molar units – against RmtA is 4.05.
Turning to `Cc1cc(/C=C/C(=O)/C=C/c2cc(C)c(O)c(C)c2)cc(C)c1O`, the outcome with U-937 [3], with U-937 [1] and in the assay with U-937 [2] was Active. Also, at RmtA, the pIC50 was 3.69.
As for `O=C(CCCC(=O)Nc1cc(Br)c(O)c(Br)c1)Nc1cc(Br)c(O)c(Br)c1`, the outcome in the assay on U-937 [1] and in the assay with U-937 [2] was Active. For the same compound, the pIC50 against RmtA is 3.76.
In the case of `O=C(/C=C/c1ccc(O)cc1Br)/C=C/c1ccc(O)cc1Br`, the result in the assay with U-937 [3], with U-937 [1] and with U-937 [2] was Active. On RmtA, the pIC50 is 3.94.
Consider `O=C(/C=C/c1ccc(O)c(Br)c1)CC(=O)/C=C/c1ccc(O)c(Br)c1`, for which the result in assay [4] and in assay [6] was inactive. The outcome (in the assay with U-937 [1]; in assay [5]; with U-937 [2]) was Active. At RmtA, this compound gave a pIC50 of 3.96.
Regarding `O=C(/C=C/c1c(Br)cc(O)cc1Br)/C=C/c1c(Br)cc(O)cc1Br`, the outcome (in the assay with U-937 [3]; in assay [4]; in the assay with U-937 [1]; with U-937 [2]) was Active. The outcome in assay [6] was inactive. Besides, the pIC50 against RmtA was 3.67.
Regarding `O=C(/C=C/c1ccc(O)c(Br)c1)c1ccccc1`, the outcome in the assay with U-937 [3], in the assay with U-937 [1] and in the assay on U-937 [2] was Active. This compound gave a pIC50 on RmtA of 3.72.
Turning to `O=C(/C=C/c1ccc(O)c([N+](=O)[O-])c1)/C=C/c1ccc(O)c([N+](=O)[O-])c1`, the outcome with U-937 [3], with U-937 [1] and with U-937 [2] was Active. On RmtA, this compound gave a pIC50 of 3.60.
Turning to `O=C(/C=C/c1cc(Br)c(O)c(Br)c1)c1ccccc1`, the outcome in the assay with U-937 [3], with U-937 [1] and in the assay on U-937 [2] was Active. At RmtA, the pIC50 is 3.94.
On to `O=C(/C=C/c1ccc(O)c(Br)c1)c1cccc(C(=O)/C=C/c2ccc(O)c(Br)c2)c1`, for which the outcome (with U-937 [3]; in the assay with U-937 [1]; in assay [5]; in the assay with U-937 [2]) was Active. Besides, the result in assay [4] and in assay [6] was inactive. The compound also showed a pIC50 against RmtA of 4.23.
For `O=C(/C=C/c1ccc(O)c(F)c1)/C=C/c1ccc(O)c(F)c1`, the result with U-937 [3], in the assay on U-937 [1] and in the assay on U-937 [2] was Active. For the same compound, the pIC50 against RmtA was 3.77.
For the compound `O=C1/C(=C/c2cc(Br)c(O)c(Br)c2)Cc2ccccc2/C1=C\c1cc(Br)c(O)c(Br)c1`, the outcome with U-937 [3], in the assay with U-937 [1] and in the assay on U-937 [2] was Active. On RmtA, this compound showed a pIC50 of 4.43.
In the case of `O=C(Nc1cc(Br)c(O)c(Br)c1)C(=O)Nc1cc(Br)c(O)c(Br)c1`, the outcome in the assay on U-937 [1] and in the assay with U-937 [2] was Active. The pIC50 against RmtA is 4.49.
Turning to `CC(C)(C(=O)/C=C/c1cc(Br)c(O)c(Br)c1)C(=O)/C=C/c1cc(Br)c(O)c(Br)c1`, the outcome in the assay on U-937 [1] and in the assay on U-937 [2] was Active. In addition, the pIC50 against RmtA was 3.81.
For `CN1C/C(=C\c2ccc(O)c(Br)c2)C(=O)/C(=C/c2ccc(O)c(Br)c2)C1`, the outcome in the assay on U-937 [3], in the assay with U-937 [1] and with U-937 [2] was Active. This compound also gave a pIC50 against RmtA of 3.79.
Turning to `O=C1/C(=C/c2ccc(O)c(Br)c2)CCC/C1=C\c1ccc(O)c(Br)c1`, the result (in the assay with U-937 [3]; in the assay with U-937 [1]; in assay [5]; in the assay on U-937 [2]) was Active. Besides, the outcome in assay [4] and in assay [6] was inactive. Besides, the pIC50 on RmtA was 4.05.
As for `O=C(NCCCCNC(=O)c1cc(Br)c(O)c(Br)c1)c1cc(Br)c(O)c(Br)c1`, the outcome in the assay on U-937 [1] and with U-937 [2] was Active. Besides, the negative-log IC50 (pIC50) on RmtA was 3.21.
Consider `CN1C2CCC1/C(=C\c1cc(Br)c(O)c(Br)c1)C(=O)/C2=C/c1cc(Br)c(O)c(Br)c1`, for which the result with U-937 [3], with U-937 [1] and in the assay with U-937 [2] was Active. This compound showed a pIC50 against RmtA of 4.08.
On to `O=C(/C=C/c1ccc(O)c(C(=O)O)c1)/C=C/c1ccc(O)c(C(=O)O)c1`, for which the result with U-937 [3], in the assay with U-937 [1] and with U-937 [2] was Active. The compound further had a pIC50 against RmtA of 4.26.
As to `O=C1/C(=C/c2cc(Br)c(O)c(Br)c2)CN(Cc2ccccc2)C/C1=C\c1cc(Br)c(O)c(Br)c1`, the outcome in the assay on U-937 [3], in the assay with U-937 [1] and in the assay on U-937 [2] was Active. Also, the negative-log IC50 (pIC50) on RmtA is 3.68.
As for `O=C(Nc1ccc(NC(=O)c2cc(Br)c(O)c(Br)c2)cc1)c1cc(Br)c(O)c(Br)c1`, the outcome (in assay [4]; in the assay with U-937 [1]; in assay [5]; in assay [6]; in the assay with U-937 [2]) was Active. The same compound had a pIC50 on RmtA of 3.91.
Turning to `O=C(/C=C/c1ccc(O)c(Br)c1)c1ccc(C(=O)/C=C/c2ccc(O)c(Br)c2)cc1`, the outcome in assay [4] and in assay [6] was inactive. The outcome (with U-937 [1]; in assay [5]; with U-937 [2]) was Active. On RmtA, this compound showed a pIC50 of 4.33.
For `O=C(NCCCNC(=O)c1cc(Br)c(O)c(Br)c1)c1cc(Br)c(O)c(Br)c1`, the outcome in the assay with U-937 [1] and in the assay with U-937 [2] was Active. In addition, the negative-log IC50 (pIC50) against RmtA was 4.12.
With `O=C(CCC(=O)Nc1cc(Br)c(O)c(Br)c1)Nc1cc(Br)c(O)c(Br)c1`, the result with U-937 [1] and in the assay on U-937 [2] was Active. Moreover, the pIC50 at RmtA is 3.81.
Take `CN1C/C(=C\c2ccc(O)c(Br)c2)C(=O)/C(=C/c2cc(Br)c(O)c(Br)c2)C1`: the result in the assay on U-937 [3], with U-937 [1] and in the assay with U-937 [2] was Active. Further, at RmtA, the pIC50 is 3.91.
Take `O=C(CC(=O)Nc1cc(Br)c(O)c(Br)c1)Nc1cc(Br)c(O)c(Br)c1`: the result in the assay on U-937 [1] and in the assay on U-937 [2] was Active. Moreover, the pIC50 at RmtA is 3.99.
As for `O=C(/C=C/c1c(O)cc(Br)cc1Br)/C=C/c1c(O)cc(Br)cc1Br`, the outcome (in the assay with U-937 [3]; in assay [4]; in the assay on U-937 [1]; in the assay with U-937 [2]) was Active. Also, the result in assay [6] was inactive. The same compound showed a pIC50 at RmtA of 3.62.
